For test [1], the species on record is Homo sapiens. Put plainly: Intensity calculated on a weight basis relative to an 85500 ppm sucrose solution at a concentration of 250 ppm (mean value). It is filed as functional. Summed up: (§1)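 Trained human panel tasted aqueous solutions of purity-checked (≥95 weight percent) compounds cleared for mutagenicity and mouse oral toxicity. Weight-basis intensity I_w = perceived intensity × (85500 ppm sucrose / compound concentration in ppm). The mean is reported with 2S_m limits; data deviating excessively at 95% confidence were rejected by the t-value method.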

For test [2], the species on record is Homo sapiens. Put plainly: Other taste character at a concentration of 250 ppm (mean value). It is filed as functional. The method in brief: (§2)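 Trained human sensory panel (Swartz method) tasted dilute aqueous solutions of the compounds, which had to be ≥95 weight percent pure and free of mutagenicity and toxicity. Taste character is reported as the mean value with 2S_m limits. Data deviating excessively at the 95% confidence level were rejected by the t-value method.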

The species entered for test [3] is Homo sapiens. Nature of the test: Salty character at a concentration of 250 ppm (mean value). In kind it is functional. The method in brief: as §2
The species named for test [4] is Homo sapiens. Put plainly: Percentage of judgments reporting an aftertaste at a concentration of 250 ppm and character thereof. In kind it is functional. Summed up:
(§3)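 Trained judges tasted aqueous solutions of the compounds, which had to be ≥95 weight percent pure and to have passed mutagenicity and single oral dose toxicity screening. The value is the percentage of panel judgments reporting an aftertaste. Where given, its character is recorded as sweet, bitter or bitter-sweet.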

For test [5], the species on record is Homo sapiens. Put plainly: Sweet character at a concentration of 250 ppm (mean value). It is filed as functional. Summed up:
as §2

The species named for test [6] is Homo sapiens. Nature of the test: Sweet / Bitter character at a concentration of 250 ppm (mean value); 69/31. It is filed as functional.
Test [7] is filed under the species Homo sapiens. Nature of the test: Intensity calculated on a molar basis relative to a 0.25 M sucrose solution at a concentration of 250 ppm (mean value). In kind it is functional. Summed up: (§4)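 Trained human judges tasted aqueous solutions of the test compound; compounds were first required to be ≥95 weight percent pure and free of mutagenicity (five Salmonella typhimurium strains, ± microsomal activation) and of single oral dose mouse toxicity. Molar intensity I_m = perceived intensity × (0.25 M sucrose / compound molar concentration). The mean is reported with 2S_m limits; outliers were rejected at 95% confidence by t-value.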

The species entered for test [8] is Homo sapiens. Nature of the test: Sour character at a concentration of 250 ppm (mean value). It is filed as functional. The method in brief:
as §2

The species named for test [9] is Homo sapiens. Put plainly: Bitter character at a concentration of 250 ppm (mean value). It is filed as functional. The method in brief: (§5)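 Trained human panel tasted aqueous solutions. Each judge reported whether there was an aftertaste and its character (sweet, bitter or bitter-sweet). The value is the percentage of judgments reporting a bitter aftertaste.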

For test [10], the species on record is Homo sapiens. Put plainly: Experimentally determined perceived intensity of compound at a concentration of 250 ppm (mean value). In kind it is functional. The method in brief:
(§6)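 Trained human sensory panel of judges tasted aqueous solutions of the compound. Samples had to be ≥95 weight % pure (HPLC, proton titration, Karl Fischer), non-mutagenic in five Salmonella typhimurium strains with and without microsomal activation, and non-toxic in a single-oral-dose mouse test. Perceived intensity (Ip) was read from time–intensity curves at 4- or 6-s intervals and averaged. Outliers at the 95% level were rejected by t-value. Values reported as mean (2Sm).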

For test [11], the species on record is Homo sapiens. Put plainly: Number of taste judgments per compound. In kind it is functional.
The species entered for test [12] is Homo sapiens. Put plainly: Experimentally determined perceived intensity of compound at a concentration of 2000 ppm (mean value). It is filed as functional. Summed up: as §6
The species entered for test [13] is Homo sapiens. Nature of the test: Percentage of judgments reporting an aftertaste at a concentration of 2000 ppm and character thereof. In kind it is functional. Summed up:
as §3

The species entered for test [14] is Homo sapiens. Nature of the test: Other taste character at a concentration of 90 ppm (mean value). In kind it is functional. Summed up: as §2
Test [15] is filed under the species Homo sapiens. Nature of the test: Intensity calculated on a molar basis relative to a 0.25 M sucrose solution at a concentration of 90 ppm (mean value). It is filed as functional. The method in brief: as §4
The species named for test [16] is Homo sapiens. Nature of the test: Bitter character at a concentration of 90 ppm (mean value). In kind it is functional. Summed up:
as §5

Test [17] is filed under the species Homo sapiens. Nature of the test: Sour character at a concentration of 90 ppm (mean value). It is filed as functional.
Test [18] is filed under the species Homo sapiens. Nature of the test: Intensity calculated on a weight basis relative to an 85500 ppm sucrose solution at a concentration of 90 ppm (mean value). It is filed as functional. The method in brief: as §1
Test [19] is filed under the species Homo sapiens. Put plainly: Percentage of judgments reporting an aftertaste at a concentration of 90 ppm and character thereof. In kind it is functional.
Test [20] is filed under the species Homo sapiens. Put plainly: Experimentally determined perceived intensity of compound at a concentration of 90 ppm (mean value). It is filed as functional. Summed up: as §6
The species named for test [21] is Homo sapiens. Put plainly: Sweet / Bitter character at a concentration of 90 ppm (mean value); 91/9.
The species entered for test [22] is Homo sapiens. Nature of the test: Sweet character at a concentration of 90 ppm (mean value). It is filed as functional.
The species entered for test [23] is Homo sapiens. Nature of the test: Salty character at a concentration of 90 ppm (mean value). It is filed as functional.
Test [24] is filed under the species Homo sapiens. Nature of the test: Percentage of judgments reporting an aftertaste at a concentration of 1011 ppm and character thereof; Bitter-sweet. It is filed as functional. The method in brief:
as §3

The species named for test [25] is Homo sapiens. Nature of the test: Sour character at a concentration of 1011 ppm (mean value). In kind it is functional.
The species entered for test [26] is Homo sapiens. Put plainly: Sweet character at a concentration of 1011 ppm (mean value). It is filed as functional.
The species named for test [27] is Homo sapiens. Nature of the test: Sweet / Bitter character at a concentration of 1011 ppm (mean value). In kind it is functional.
For test [28], the species on record is Homo sapiens. Put plainly: Experimentally determined perceived intensity of compound at a concentration of 1011 ppm (mean value). It is filed as functional. Summed up:
as §6

For test [29], the species on record is Homo sapiens. Put plainly: Salty character at a concentration of 1011 ppm (mean value). In kind it is functional.
Test [30] is filed under the species Homo sapiens. Nature of the test: Intensity calculated on a weight basis relative to an 85500 ppm sucrose solution at a concentration of 1011 ppm (mean value). In kind it is functional. Summed up:
as §1

Test [31] is filed under the species Homo sapiens. Nature of the test: Bitter character at a concentration of 1011 ppm (mean value). In kind it is functional. The method in brief:
as §5

For test [32], the species on record is Homo sapiens. Nature of the test: Intensity calculated on a molar basis relative to a 0.25 M sucrose solution at a concentration of 1011 ppm (mean value). In kind it is functional. Summed up:
as §4

The species entered for test [33] is Homo sapiens. Put plainly: Other taste character at a concentration of 1011 ppm (mean value). In kind it is functional. Summed up: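 Trained human panel tasted aqueous solutions of each compound. Aftertaste is scored as the percentage of judgments reporting one, with its character coded sweet (s), bitter (b) or bitter-sweet (bs).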

Turning to `COc1ccc(CCC(=O)c2c(O)cc(OC(CCCO)C(=O)[O-])cc2O)cc1O.[Na+]` (stereo not given), in the test listed under Homo sapiens [1], the IW is listed as 34. Also, the Taste character in the test listed under Homo sapiens [2] was determined as 0; in the test listed under Homo sapiens [3] it was 0; in the test filed under Homo sapiens [5], 69; in the test listed under Homo sapiens [6], 69; in the test listed under Homo sapiens [8], 0; in the test filed under Homo sapiens [9] it was 31. The Judgments in the test filed under Homo sapiens [4] is given as 0; in the test filed under Homo sapiens [11] it was 4. For the same compound, the IM in the test filed under Homo sapiens [7] is 43. The compound further displayed an IP in the test listed under Homo sapiens [10] of 0.1.
As to `COc1ccc(CNC(=O)c2c(O)cc(OCC(=O)[O-])cc2O)cc1O.[Na+]`, the IP in the test listed under Homo sapiens [12] was 0. For the same compound, the Judgments in the test listed under Homo sapiens [13] was determined as 0; in the test listed under Homo sapiens [11] it was 1.
In the test listed under Homo sapiens [12], `COc1ccc(CCC(=N)c2c(O)cc(OCC(=O)[O-])cc2O)cc1O.[Na+]` gave an IP of 0. The Judgments was 0 in the test filed under Homo sapiens [13] and 1 in the test filed under Homo sapiens [11].
Consider `COc1ccc(CCC(=O)c2c(O)cc(O)cc2O)cc1O`, for which the Taste character was 4 in the test listed under Homo sapiens [14]; 8 in the test listed under Homo sapiens [16]; 0 in the test filed under Homo sapiens [17]; 91 in the test listed under Homo sapiens [21]; 83 in the test filed under Homo sapiens [22]; 5 in the test listed under Homo sapiens [23]. Moreover, the IM in the test filed under Homo sapiens [15] is 750. Besides, the IW in the test listed under Homo sapiens [18] is listed as 850. The Judgments turned out to be 70 in the test listed under Homo sapiens [19] and 10 in the test listed under Homo sapiens [11]. Besides, the IP in the test filed under Homo sapiens [20] turned out to be 0.89.
For the compound `COc1ccc(CCc2noc3cc(OCCCS(=O)(=O)[O-])cc(O)c23)cc1O.[K+]`, the Judgments in the test listed under Homo sapiens [24] was 100; in the test filed under Homo sapiens [11] it was 12. Further, the Taste character was found to be 0 in the test listed under Homo sapiens [25]; 41 in the test filed under Homo sapiens [26]; 52 in the test listed under Homo sapiens [27]; 0 in the test filed under Homo sapiens [29]; 38 in the test listed under Homo sapiens [31]; 21 in the test listed under Homo sapiens [33]. Besides, in the test filed under Homo sapiens [28], the IP was determined as 0.49. The IW in the test listed under Homo sapiens [30] is 41. In addition, the IM in the test listed under Homo sapiens [32] is on record as 56.
`COc1ccc(CCC(=O)c2c(O)cc(OC(CC(O)CO)C(=O)[O-])cc2O)cc1O.[Na+]` (stereo not given) returned an IP in the test filed under Homo sapiens [12] of 0. Also, the Judgments is given as 0 in the test filed under Homo sapiens [13] and 1 in the test listed under Homo sapiens [11].
With `CNc1ccc(CCC(=O)c2c(O)cc(OCC(=O)[O-])cc2O)cc1O.[Na+]`, the IP in the test listed under Homo sapiens [12] turned out to be 0. The Judgments in the test listed under Homo sapiens [13] amounted to 0; in the test filed under Homo sapiens [11] it was 1.

Values taken from ChEMBL document CHEMBL1121813, “Dihydrochalcone sweeteners. A study of the atypical temporal phenomena” (1981).
